Reference: ChEMBL document CHEMBL1123528, “Syntheses and in vitro evaluation of 4-(2-aminoethyl)-2(3H)-indolones and related compounds as peripheral prejunctional dopamine receptor agonists” (J Med Chem, 1986)

Species on record: Oryctolagus cuniculus
Assay: Ability to stimulate peripheral prejunctional dopaminergic receptors by 50% inhibition of vasoconstrictor response to field stimulation in isolated perfused rabbit ear artery
Assay type: functional
Method in brief: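 Isolated rabbit ear artery, perfused, constricted by electrical field (nerve) stimulation. The test drug was given in increasing concentrations, each left in contact with the tissue for 4 min, and the concentration was raised right after the response to nerve stimulation. For dopaminergic blockade, (S)-sulpiride superfusion began after the initial concentration-effect curve was obtained.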

EC50	SMILES
> 3000 nM	CCCN(CCC)CCc1ccc(OC)c2c1CC(=O)N2
28 nM	CCCN(CCc1ccc(O)cc1)CCc1cccc2c1CC(=O)N2
> 3000 nM	NCCc1ccc2c(c1)CC(=O)N2
> 3000 nM	CCCN(CCC)CCc1ccc(O)c2c1CC(=O)N2C
> 3000 nM	CCCN(CCC)CCc1ccc2c(c1)NC(=O)C2
18 nM	CCCN(CCC)CCc1ccc(O)c2c1C(C)C(=O)N2 (configuration not stated)
> 3000 nM	CCCN(CCC)CCc1ccc(O)c2c1C(C)(C)C(=O)N2
53 nM	O=C1Cc2c(CCNCCc3ccc(O)cc3)ccc(O)c2N1
218 nM	CCCN(CCC)CCc1ccc(O)c2c1C(C)(O)C(=O)N2 (configuration not stated)
3000 nM	CCCN(CCC)CCc1ccc2c(c1)CC(=O)N2

SMILES	EC50
CCCN(CCC)CCc1ccc(O)c(NC=O)c1	750 nM
CCCN(CCC)CCc1ccc(O)cc1	80 nM
NCCc1ccc(O)c2c1CC(=O)N2	116 nM
CCCN(CCC)CCc1ccc(O)c(NC(C)=O)c1	> 10000 nM
CCCN(CCC)CCc1cccc(O)c1	700 nM
NCCc1ccc(O)c(O)c1 [DOPAMINE]	73 nM
CCCN(CCC)CCc1cccc2c1CC(=O)N2 [ROPINIROLE]	100 nM
